Measured values reported in ChEMBL document CHEMBL4513216, “Probing the Open Global Health Chemical Diversity Library for Multistage-Active Starting Points for Next-Generation Antimalarials” (ACS Infect Dis, 2020).

Test: Toxicity liver stage against HepG2, at 10uM
Type: cell-based
Set-up: test concentration 10 uM, cell line HepG2-A16-CD81EGFP
Details: human, HepG2-A16-CD81EGFP cells; read-out: INHIBITION
Procedure, shortened: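 Uninfected HepG2-A16-CD81EGFP cells, 3 × 10^3 per well, 1536-well, plated on prespotted compound at 10 μM final, parasite-free screening media added to match infected plates; puromycin 10 μM positive, DMSO 0.5% negative; run in parallel with 48 h PbLuc assay at 37 °C, 5% CO2; viability by CellTiter-Glo luminescence, normalized to controls.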
With `CC(=O)Nc1ccc2c(c1)CN(C(=O)c1ccco1)CC2` the cytotoxicity at 10 µM was 6.17%. With `CCCS(=O)(=O)N1CC[C@H]2OCC[C@@]2(c2nnc(C)o2)C1` the cytotoxicity at 10 µM was 8.43%. `COc1cc(C(=O)NCC2CC2)nc2c(C)cc(F)cc12` gave a cytotoxicity at 10 µM of 7.52%. `Cc1ccc(C)c(Oc2cc(-n3nc(C)c(C#N)c3N)nc(C)n2)c1` showed a cytotoxicity at 10 µM of 69.5%. Compound `CCS(=O)(=O)N1CCCc2ccc(NC(=O)Cc3ccc(F)cc3)cc21` has a cytotoxicity at 10 µM of 18.6%. With `CSCC(C)(O)CNC(=O)c1cc(Br)ccc1Cl` (stereo unspecified) the cytotoxicity at 10 µM was -25.1%. `CS(=O)(=O)N1Cc2ccccc2C2(CCN(C(=O)c3ccno3)CC2)C1` gave a cytotoxicity at 10 µM of 6.31%. In the case of `CCOc1ccc(S(=O)(=O)N(C)Cc2cnn(CC)c2)cc1`, the cytotoxicity at 10 µM is reported as 11.6%. For `Cc1cc2nc(CN(C)c3ccc(Cl)cc3)cc(=O)n2o1`, the cytotoxicity at 10 µM was -13%. `Cc1nn(C)c2cn(C(C)C(=O)NCc3ccccn3)nc12` (stereo unspecified) gave a cytotoxicity at 10 µM of 11.1%. `COc1cccc([C@H]2CN(C(=O)c3ccccc3)[C@@H]3CCCN[C@H]23)c1` gave a cytotoxicity at 10 µM of -25.9%. `CCCn1nccc1-c1cc(C2CCN(S(C)(=O)=O)CC2)ccn1` gave a cytotoxicity at 10 µM of -6.94%. Work on `CCS(=O)(=O)N1CCCC(Cc2cnccn2)C1` (stereo unspecified) yielded a cytotoxicity at 10 µM of -10.3%. Work on `CS(=O)(=O)N1Cc2ccccc2CC2(CCN(Cc3ccccc3)C2)C1` (stereo unspecified) yielded a cytotoxicity at 10 µM of 7.38%. Compound `N#Cc1cccc(OCCN2CCC(C(=O)N3CCOCC3)CC2)c1` has a cytotoxicity at 10 µM of -42.3%. In the case of `CN(C)CCNc1ncccc1CNC(=O)Nc1cc(F)cc(F)c1`, the cytotoxicity at 10 µM is reported as 2.62%. Compound `CCN1CCCC(NC(=O)c2ccc(C)[nH]c2=O)C1` (stereo unspecified) has a cytotoxicity at 10 µM of 9.95%. In the case of `CN(c1nc(Cn2cnccc2=O)cs1)C1CC1`, the cytotoxicity at 10 µM is reported as -6.59%. Work on `CCC(CC)NC(=O)c1cccnc1-n1cccn1` yielded a cytotoxicity at 10 µM of -13.9%. Compound `CN(C)c1ccc(CNC2(c3ccc(F)cc3)CCOCC2)cc1F` has a cytotoxicity at 10 µM of 0.937%. In the case of `Cc1c(C(=O)NC2CCCOC2)nnn1-c1ccc(Cl)cc1F` (stereo unspecified), the cytotoxicity at 10 µM is reported as 8.55%. `CCn1cc(NC(=O)C2CCN(Cc3nc(C)c(C)s3)CC2)cn1` showed a cytotoxicity at 10 µM of 6.37%. `Cc1cnn(CC2CCCN2c2ncnc3sccc23)c1` (stereo unspecified) showed a cytotoxicity at 10 µM of 44.4%. Compound `CCC(C)C(=O)Nc1ccc2oc(=O)n(CCN(C)C)c2c1` (stereo unspecified) has a cytotoxicity at 10 µM of -14.8%. With `CC(CNC(=O)c1ccc(F)cc1I)N1CCCC1` (stereo unspecified) the cytotoxicity at 10 µM was 1.28%. Work on `Cc1cc(Cl)cc(C)c1CNC1CCN(CC(=O)N(C)C)CC1` yielded a cytotoxicity at 10 µM of -1.51%. `N#Cc1cccnc1NCc1ccc(S(=O)(=O)NCC2CCCO2)cc1` (stereo unspecified) showed a cytotoxicity at 10 µM of 5.98%. Work on `O=C(C1CCCN(Cc2cccnc2)C1)N1CCc2sccc2C1` (stereo unspecified) yielded a cytotoxicity at 10 µM of 7.99%. For `Cc1cc(C(=O)NS(=O)(=O)Cc2ccon2)c(C)n1C(C)C`, the cytotoxicity at 10 µM was -2.17%. For `Cc1cc(C)c(CNc2nc3ccccc3cc2CO)c(=O)[nH]1`, the cytotoxicity at 10 µM was 6.37%. In the case of `COCC(C)NS(=O)(=O)c1ccc(Br)cn1` (stereo unspecified), the cytotoxicity at 10 µM is reported as -6.74%. Compound `CC(=O)N1CCC(n2ccc(-c3cnc(NCC(C)C)nc3)n2)CC1` has a cytotoxicity at 10 µM of -9.13%. In the case of `CC1(C)C(C(=O)NCCC2CN(Cc3c[nH]cn3)CCO2)C1(C)C` (stereo unspecified), the cytotoxicity at 10 µM is reported as -3.67%. Compound `CSCC(=O)N(C)Cc1noc(-c2ccccc2)n1` has a cytotoxicity at 10 µM of -4.34%. `c1cn(-c2ccc(N3CCC(NC4CC4)CC3)cc2)cn1` showed a cytotoxicity at 10 µM of 5.16%. Compound `CNS(=O)(=O)c1ccc(CN2CCCN(Cc3ccncc3)CC2)cc1` has a cytotoxicity at 10 µM of 7.06%. Compound `O=C1Nc2ccccc2NC12CCN(Cc1nnc(C3CC3)o1)CC2` has a cytotoxicity at 10 µM of -7.03%. For `O=C1CC2(CCN(C(=O)c3cccc(Cl)c3)CC2)CN1`, the cytotoxicity at 10 µM was -3.02%. For `O=C(NCc1ccc2[nH]c(=O)[nH]c2c1)c1ccc(CN2CCCC2)o1`, the cytotoxicity at 10 µM was -0.987%. With `OCc1ccc(CN(CCCn2ccnc2)Cc2cccnc2)o1` the cytotoxicity at 10 µM was -6.75%. `CC(O)c1cn(CC2CCN(C(=O)c3cccc(N(C)C)c3)CC2)nn1` (stereo unspecified) gave a cytotoxicity at 10 µM of -0.412%. With `COc1ccccc1C1CNC(=O)c2nc(-c3nccn3C)[nH]c2C1` (stereo unspecified) the cytotoxicity at 10 µM was 4.2%. In the case of `Cc1cnc(C)c(-c2cccc(-c3ccn(CCN4CCCC4)n3)c2)n1`, the cytotoxicity at 10 µM is reported as -10.5%. In the case of `CCCN1CCC(CC(=O)N(C)CC(=O)c2ccc(O)cc2)CC1`, the cytotoxicity at 10 µM is reported as 1.73%. Work on `O=C(C1CCC1)N1CCC(C2CCN(Cc3ccc(Cl)cc3)C2)CC1` (stereo unspecified) yielded a cytotoxicity at 10 µM of -10.5%. `CCOc1ccc(C(=O)CCC(=O)NCc2csc(N)n2)cc1C` gave a cytotoxicity at 10 µM of 7.34%. `CC(C)CN1CC2(CCN(C(=O)c3nc4ncccn4n3)CC2)CC1=O` gave a cytotoxicity at 10 µM of 0.345%. With `Cc1ccc(C(=O)NCCN2CCOCC2)cc1N(C)S(C)(=O)=O` the cytotoxicity at 10 µM was 15.1%. Compound `Cc1cc(NC(=O)CN2CCOC(Cn3nc(C)cc3C)C2)n(C)n1` (stereo unspecified) has a cytotoxicity at 10 µM of -7.91%. `CC(C)CNC(=O)CN1C=Nc2ccccc2S1(=O)=O` gave a cytotoxicity at 10 µM of -2.09%. For `CC(NC(=O)CSCC#N)c1ccccc1` (stereo unspecified), the cytotoxicity at 10 µM was -5.9%. For `c1ccc2oc(N3CCCCC3Cn3cncn3)nc2c1` (stereo unspecified), the cytotoxicity at 10 µM was -7.59%. For `CC(C)c1nc(C2CCCN(C(=O)CCn3ccnc3)C2)no1` (stereo unspecified), the cytotoxicity at 10 µM was -10.8%. Compound `CC(C(=O)Nc1ccc(N2CCCC2)nc1)n1cncn1` (stereo unspecified) has a cytotoxicity at 10 µM of -6.19%. With `Cc1ccccc1-c1noc(CN2CCn3c(nnc3C3CC3)C2)n1` the cytotoxicity at 10 µM was -7.64%. `O=C(Nc1cnn(CCN2CCOCC2)c1)c1ccccc1O` showed a cytotoxicity at 10 µM of -3.38%. With `Cc1ccc(Cc2cnc(NC(=O)C3CNC(=O)N3)s2)cc1F` (stereo unspecified) the cytotoxicity at 10 µM was 1.11%. Compound `CC(=O)N1CCN(C(=O)c2cnn(-c3ccccc3Cl)c2)CC1` has a cytotoxicity at 10 µM of -8.72%. With `Cc1ccccc1CCNC(=O)C1CC(=O)N(CC(F)(F)F)C1` (stereo unspecified) the cytotoxicity at 10 µM was -6.17%. `Cc1cnn(CC2CCN(CC(O)COc3ccc(F)cc3)CC2)c1` (stereo unspecified) gave a cytotoxicity at 10 µM of -10.9%. For `COCC1CN(CC2CC2)Cc2nn(C)cc21` (stereo unspecified), the cytotoxicity at 10 µM was 0.281%. `Cc1cc(C(=O)N2CCCC3(COCCN(CCN(C)C)C3)C2)no1` (stereo unspecified) gave a cytotoxicity at 10 µM of 3.22%. With `COc1ccc(C[C@H]2CN(c3cc(OC)ncn3)CC[C@@H]2OC)cc1` the cytotoxicity at 10 µM was 50%. Work on `O=C(c1ccncc1F)N1Cc2nc(COCC3CC3)oc2C1` yielded a cytotoxicity at 10 µM of -99.9%. In the case of `O=S(=O)(c1cccnc1)N1C[C@@H]2COC[C@]2(CN2CCOCC2)C1`, the cytotoxicity at 10 µM is reported as 5.86%. In the case of `CN(Cc1ccncc1)C1CC2(CCN(c3ncc(F)cn3)CC2)C1`, the cytotoxicity at 10 µM is reported as 52.4%. For `Cn1cccc1C(=O)N1CC[C@H]2[C@H]1CCN2CC1CC1`, the cytotoxicity at 10 µM was -3.86%. Compound `CCCN1CCc2c(C(=O)N(C)Cc3ccccn3)nn(C)c2C1` has a cytotoxicity at 10 µM of -1.92%. Work on `Cc1ccc2c(c1)C1(CCNCC1)CC2NCCO` (stereo unspecified) yielded a cytotoxicity at 10 µM of -105%. With `CCC(=O)Nc1ccc2c(c1)C1(CCOCC1)CN2CCOC` the cytotoxicity at 10 µM was -99%. With `Cc1ccc(N2CC[C@@H]3[C@@H]2CCN3C(=O)Cc2ccsc2)nn1` the cytotoxicity at 10 µM was -93.9%. Compound `CCOc1c(Br)cc(CNCCc2nnc3n2CCCCC3)cc1OC` has a cytotoxicity at 10 µM of -59.6%. With `COc1c(CNCc2ccc(C(=O)N(C)C)cc2)c(C)nn1C` the cytotoxicity at 10 µM was 1.64%. `COc1cc(N2CCC3(CCN(Cc4csc(C)n4)C3)CC2)ncn1` gave a cytotoxicity at 10 µM of -118%. Work on `Cc1ccc(C(=O)N2CCC3(CC2)CC(N2CCOCC2)C3)cc1` yielded a cytotoxicity at 10 µM of 1.93%. In the case of `COc1ncccc1CNC1CCc2c(ccc(=O)n2CC2CC2)C1` (stereo unspecified), the cytotoxicity at 10 µM is reported as -110%. In the case of `Cc1nc(COC[C@@H]2CC[C@H]3NCC[C@H]3O2)cs1`, the cytotoxicity at 10 µM is reported as -3.15%. Compound `C1CC(N2C[C@@H]3COC[C@]3(COCC3CCOCC3)C2)C1` has a cytotoxicity at 10 µM of -111%. Compound `CN(Cc1ccco1)[C@@H]1CN(Cc2cccnc2)[C@@H]2CCCO[C@H]12` has a cytotoxicity at 10 µM of -79.8%. `CCC=C(C)C(=O)NCc1ccnc(OC2CCOCC2)c1` gave a cytotoxicity at 10 µM of 5.48%. Work on `C=c1ccoc1=C1NN=C(CNC2CCCN(c3cccnn3)C2)O1` (stereo unspecified) yielded a cytotoxicity at 10 µM of -9.48%.
